Assay results from different studies.
Protocols differ between the studies behind these lines.
Target: Activin receptor type-2A (ACVR2A, Homo sapiens, UniProt P27037)

Structure (SMILES) | effect on | method | tested at | remaining binding [%]
N[C@H]1CCN(c2nccc(-c3cnn4ncccc34)n2)C1 | binding | – | 1 µM | 100
C[C@H](c1ccnc(Nc2nc3ccc(-c4cc(N(C)C)ncn4)cc3[nH]2)c1)N1CCN(C(=O)CC(F)(F)F)CC1 | cell-free assay | competition with immobilised ligand | 0.1 µM | 100
C[C@@H]1CCN(c2nccc(-c3cnn4ncccc34)n2)C1 | binding | – | 1 µM | 100
COc1ccc2c(O[C@@H]3C[C@H]4C(=O)N[C@]5(C(=O)O)CC5/C=C\CCCCC[C@H](NC(=O)OC5CCCC5)C(=O)N4C3)cc(-c3csc(NC(=O)C(C)C)n3)nc2c1C (stereo partly shown) | cell-free assay | competition with immobilised ligand | 1 µM | 72
COc1ccnn2ncc(-c3ccnc(N(C)C)n3)c12 | binding | – | 1 µM | 100
O=C(Nc1cccnn1)N1CCC(=Cc2cccc(Oc3ccc(C(F)(F)F)cn3)c2)CC1 | cell-free assay | competition with immobilised ligand | 1 µM | 100
C=CC(=O)N1CCC(C(=O)NCC(=O)N2CCN(c3nc(-c4cnc(N)nc4C(F)F)nc(N4CCOCC4)n3)CC2)CC1 | binding | competition with immobilised ligand | 1 µM | 86
F[C@@H]1CCN(c2nccc(-c3cnn4ncccc34)n2)C1 | binding | – | 1 µM | 100
CC1=C(C#N)C(c2ccc3c(c2)c(NC(=O)c2ccccc2C)nn3C)C(C#N)=C(C)N1 | cell-free assay | competition with immobilised ligand | 1 µM | 97
COc1cnc(Nc2cccc(S(N)(=O)=O)c2)nc1N1CCN(c2ccccc2)CC1 | binding | competition with immobilised ligand | 1 µM | 97
O=C(NCCCN1CCOCC1)c1ccc(Nc2ncc(Cl)c(-c3ccc(Cl)s3)n2)cc1 | binding | competition with immobilised ligand | 1 µM | 90
Cc1cnn2ncc(-c3ccnc(N(C)C)n3)c2c1 | binding | – | 1 µM | 74
O=C(NCc1ncc(C(F)(F)F)cc1Cl)c1ccc2c(c1)C1(CCS(=O)(=O)CC1)[C@@H](C1CC1)N2S(=O)(=O)c1ccc(F)cc1 | cell-free assay | competition with immobilised ligand | 1 µM | 100
O=C(Nc1c[nH]nc1C(=O)NC1CCNCC1)c1cc(F)cc(F)c1 | binding | competition with immobilised ligand | 1 µM | 100
COc1ncc2cc3ccccc3nc2c1C#N | cell-free assay | competition with immobilised ligand | 5 µM | 85
c1cnn2ncc(-c3ccnc(N4CCC45COC5)n3)c2c1 | binding | – | 1 µM | 99
Cc1cnc(Nc2ccc(C(=O)N3CCC(N4CCCC4)CC3)cc2)nc1-c1cc2ccccc2s1 | binding | competition with immobilised ligand | 1 µM | 69
COc1cnc(Nc2cccc(S(N)(=O)=O)c2)nc1N1CCN(c2ccccc2)C(=O)C1 | binding | competition with immobilised ligand | 1 µM | 100
C[C@@H](c1ccc(-n2cnc3c(N)ncnc32)cc1)N1CCc2nn(C)c(Cc3ccccc3)c2C1=O | binding | competition with immobilised ligand | 0.1 µM | 92
CN(C)c1nccc(-c2cnc3ncccn23)n1 | binding | – | 1 µM | 100
O=C1CCc2cc(Nc3cc(OC4CCOCC4)c([N+](=O)[O-])cc3Cl)ccc2N1 | cell-free assay | competition with immobilised ligand | 1 µM | 81
O=C(c1ccc(Nc2ncc(Cl)c(-c3cc4ccccc4s3)n2)cc1)N1CCC(N2CCCC2)CC1 | binding | competition with immobilised ligand | 1 µM | 64
